High-throughput results (PubChem BioAssay)
sEH activator: soluble epoxide hydrolase activators, primary screen, biochemical, human sEH; Bifunctional epoxide hydrolase 2 (Homo sapiens), P34913; purified human sEH enzymatic activity, activator screen; activation, % at 2 µM; actives 0.04% (n = 91,000); in the data active = activation above about 37%
sEH inhibitor: soluble epoxide hydrolase inhibitors, primary screen, biochemical, human sEH. Bifunctional epoxide hydrolase 2 (Homo sapiens), P34913. recombinant human sEH enzymatic activity assay. inhibition, % at 2 µM. actives 0.34% (n = 91,000). AID 707, 2007; in the data active = inhibition above about 80%
ERa coact pot: enhancers of ERα–SRC-1 coactivator binding, primary screen, biochemical, TR-FRET, ERα LBD, low estradiol | Estrogen receptor (Homo sapiens), P03372 | coactivator binding (% of control), % at 25.6 µM | TR-FRET ERalpha-LBD/SRC-Cy5 coactivator binding, 2 h; 100 = basal binding, no effect | AID 639, 2007 | actives 1.3% (n = 86,000); in the data active = activity above about 200%;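 note: binding measured in presence of low estradiol as agonist stimulus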
Target sequence (P03372 whole entry, looked up, the tested form may be a part): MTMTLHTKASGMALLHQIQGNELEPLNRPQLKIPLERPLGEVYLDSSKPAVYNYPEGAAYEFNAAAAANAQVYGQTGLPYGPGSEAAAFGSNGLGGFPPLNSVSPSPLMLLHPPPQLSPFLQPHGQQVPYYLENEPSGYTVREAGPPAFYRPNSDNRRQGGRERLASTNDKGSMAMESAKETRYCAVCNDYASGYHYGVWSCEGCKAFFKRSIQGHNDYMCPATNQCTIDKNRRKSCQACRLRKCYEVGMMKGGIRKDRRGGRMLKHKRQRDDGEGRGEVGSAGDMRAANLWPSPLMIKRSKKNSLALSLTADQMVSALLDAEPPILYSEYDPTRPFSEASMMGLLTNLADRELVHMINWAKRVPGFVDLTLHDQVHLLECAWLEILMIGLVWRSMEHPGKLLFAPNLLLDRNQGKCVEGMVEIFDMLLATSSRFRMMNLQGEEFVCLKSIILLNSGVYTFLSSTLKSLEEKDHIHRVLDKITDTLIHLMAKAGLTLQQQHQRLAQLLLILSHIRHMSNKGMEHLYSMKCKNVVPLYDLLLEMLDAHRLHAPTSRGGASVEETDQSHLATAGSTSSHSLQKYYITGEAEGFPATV
ERa coact inh: ERα–SRC-1 coactivator interaction inhibitors, primary screen, biochemical, TR-FRET, ERα LBD, estradiol-bound; inhibition, % at 25.6 µM; Estrogen receptor (Homo sapiens), P03372; AID 629, 2007; TR-FRET ER-alpha LBD / SRC-1 peptide; actives 1.7% (n = 86,000); in the data active = inhibition above about 50%
Rev-RRE block: HIV-1 Rev-RRE binding inhibitors, primary screen, biochemical, FRET, protein-RNA interaction; P05866; Rev peptide-RRE RNA binding; inhibition, % at 8 µM; actives 0.79% (n = 97,000);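 active = inhibition above the screen-wide mean plus 3 SD, cut at about 35% in these data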
Target sequence (P05866 whole entry, looked up): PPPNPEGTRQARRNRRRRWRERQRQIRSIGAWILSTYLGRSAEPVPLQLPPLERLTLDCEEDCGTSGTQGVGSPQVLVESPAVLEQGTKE
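Material: labelled RRE RNA duplex and labelled Rev peptide / Buffer or medium: HEPES pH 7.5 salt buffer with EDTA / Compound dosing: single point, 8 µM final nominal compound concentration / Benchmarks: DMSO low control, neomycin B high control / Timing: 5 min preincubation and 15 min binding, 25 °C / Technique: FRET fluorescence readout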
ERb coact inh: inhibitors of ERβ-SRC1 coactivator interaction, primary screen, biochemical, TR-FRET, ERβ LBD, SRC-1 peptide | inhibition, % at 25.6 µM | Estrogen receptor beta (Homo sapiens), Q92731 | actives 1.3% (n = 86,000) | TR-FRET ER-beta LBD / SRC1-Cy5 peptide binding; receptor agonist-loaded with 1 µM estradiol;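 active = compounds whose percent inhibition of the receptor-coactivator binding signal exceeds about 50% in the single-dose screen, limit read from the data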
Of the large screens only hits and unclear results are named; the others gave an inactive call; [ ] = dose if it differs, or a comment. Sampled rows, rich in hits. Any-hit rate of the full collection: about 3.5%.

CCn1c(SCC(=O)NCc2cccs2)nnc1-c1cccs1	none
Cc1ccc(C(O)(c2ccccc2)c2ccccc2C(C)N(C)C)c(C)c1 (configuration not stated)	none (no result: ERa coact pot, ERa coact inh, ERb coact inh)
O=C1c2ccccc2C(=O)N1CCCc1nc2ccccc2c(=O)n1CCCn1ccnc1	ERa coact pot 515.5
CCn1c(CSc2nnc(C)n2-c2ccccc2)nc2cc(S(=O)(=O)N(C)C)ccc21	none
O=C(CSc1nnc(-c2ccccn2)n1Cc1ccco1)c1ccc(-c2ccccc2)cc1	ERa coact pot 227.7[fluorescence artefact?] (no result: sEH activator, sEH inhibitor, Rev-RRE block)
COc1ccc2cc(CN(CC3COCCO3)S(=O)(=O)c3ccc(Cl)cc3)c(=O)[nH]c2c1 (configuration not stated)	ERa coact pot 234[fluorescence artefact?]
COc1ccc(N2CCN(C(=O)Cc3cccs3)CC2)cc1	none
COC(=O)C1=C(C)n2nnnc2NC1c1cc2ccccc2o1 (configuration not stated)	none (no result: sEH activator, sEH inhibitor, Rev-RRE block)
NC(=O)c1cccc2c1C(=O)N(C1CCCCC1)C2	ERa coact inh 53.2[fluorescence artefact?], ERb coact inh 53.2
CC12C(=O)N(Cc3ccco3)C(=O)C1C1c3ccccc3C2c2ccccc21 (configuration not stated)	ERb coact inh 55[fluorescence artefact?]
C/C(N)=C(/C#N)C(=O)CSc1nnc(Nc2cccc(C)c2C)s1	ERa coact inh 52[fluorescence artefact?], ERb coact inh 65 (no result: sEH activator, sEH inhibitor)
CCOC(=O)c1cc2sc(C)cc2n1CC(=O)NCCc1ccccc1	ERa coact pot 932.2[fluorescence artefact?]
CC1(C)C(=O)Nc2ccccc2N1C(=O)COC(=O)C12CC3CC(CC(O)(C3)C1)C2	ERa coact inh 88[fluorescence artefact?], ERb coact inh 78[fluorescence artefact?]
CC(=O)N1CCN(c2ccccc2NC(=O)c2cc(Br)ccc2Cl)CC1	none
O=C1CC(C(=O)Nc2ccccc2)C2(CCCC2)O1 (configuration not stated)	none (no result: ERa coact pot, ERa coact inh, ERb coact inh)
N#CC(C(=O)NCCc1ccccc1)c1nc2ccccc2nc1N1CCOCC1 (configuration not stated)	ERa coact inh 75[fluorescence artefact?]
COCCn1c(SCC(=O)NCc2ccco2)nc2cccnc21	none
CN1/C(=C/C=C(/C#N)C(N)=O)C(C)(C)c2ccccc21	Rev-RRE block 47 (no result: ERa coact pot, ERa coact inh, ERb coact inh)
Cn1c(SCC(=O)NCc2ccco2)nnc1-c1ccc(S(=O)(=O)N2CCOCC2)cc1	none
CCOC(=O)c1sc(=NC(=O)c2ccc(S(=O)(=O)N3CC(C)OC(C)C3)cc2)n(C)c1C (configuration not stated)	none
Cc1ccc(/C=C2/NC(=O)N(Cc3ccccc3)C2=O)s1	Rev-RRE block 50 (no result: ERa coact pot, ERa coact inh, ERb coact inh)
Cc1cc(N2CCC(C(=O)NC3CCCCC3)CC2)nc(-c2ccccc2)n1	none (no result: sEH activator, sEH inhibitor, Rev-RRE block)
O=C(NC1CCCCC1)C(c1ccccc1)N1CCc2ccccc21 (configuration not stated)	ERa coact inh 99.0[fluorescence artefact?]
Cc1c(C)n(C(=O)CSc2nc3ccccc3[nH]2)c2ccccc12	ERa coact inh 55[fluorescence artefact?]
Cc1cccc(-c2nnc(SCC#N)n2-c2cccc(Cl)c2)c1	none
N#Cc1ccc(NC(=O)c2cc3cc4c5c(c3oc2=N)CCCN5CCC4)cc1	ERa coact inh 64 (no result: sEH activator, sEH inhibitor, Rev-RRE block)
COc1ccc(CC(=O)Nc2ccc(-c3noc(-c4ccccc4OC)n3)cc2)cc1	ERa coact pot 328.3[fluorescence artefact?]
Cc1oc(C2CC2)cc1C(=O)O	none
Cc1[nH]n(C(N)=S)c(=O)c1N=Nc1ccc(S(=O)(=O)N2CCCCCC2)cc1	none
O=C(CSc1nnc(Cc2ccc3c(c2)OCO3)n1C1CCCCC1)NC1CCCC1	none
CCOC(=O)C(C(=O)OCC)N(C#N)c1nc(C)cc(C)n1	none (no result: ERa coact pot, ERa coact inh, ERb coact inh)
c1csc(Cc2nn3c(-c4n[nH]c5c4CCC5)nnc3s2)c1	ERa coact inh 87[fluorescence artefact?], ERb coact inh 62
CCOc1ccc(-n2cc(C(=O)NC(C)C)c3cc(OC)c(OC)cc3c2=O)cc1	none
O=c1c2ccccc2nc2n1CCCCN2	ERa coact inh 80
O=C(CSc1nnc(-c2cccs2)n1-c1ccccc1)N1CCc2ccccc21	ERa coact pot 925[fluorescence artefact?]
C/C(=N\NC(N)=S)C12CC3CC(CC(C3)C1)C2	none
COc1cccc(C2C3=C(CCCC3=O)Nc3nc4ccccc4n32)c1OC (configuration not stated)	none (no result: sEH activator, sEH inhibitor, Rev-RRE block)
COc1ccc(OC)c(NC(=O)C2C3CCC(C3=C(C)C)C2C(=O)O)c1 (configuration not stated)	none
C/C(N)=C(/C#N)C(=O)CSc1nc2ccc(C)cc2[nH]1	ERb coact inh 57[fluorescence artefact?] (no result: sEH activator, sEH inhibitor, Rev-RRE block)
COc1ccccc1C(=O)N1CCC(C(=O)c2ccc(F)cc2)CC1	none
Clc1ccc2[nH]c3c(NCC4CCCO4)ncnc3c2c1 (configuration not stated)	none
O=C(Nn1c(=S)[nH]c2ccccc2c1=O)c1ccncc1	none
COc1cc(N2CCCC2)c(OC)cc1/C=c1/sc2nc3ccccc3n2c1=O	ERa coact inh 97[fluorescence artefact?], Rev-RRE block 133[fluorescence artefact?], ERb coact inh 74[fluorescence artefact?] (no result: sEH activator, sEH inhibitor)
COc1ccc(NC(=O)c2cc(Cl)ccc2NC(=O)c2ccco2)c(OC)c1	ERa coact pot 217[fluorescence artefact?]
COc1ccc(/C=C2\CCc3ccccc3C2=O)cc1Cn1cccn1	none
COc1cc(N2CCCC2)c(OC)cc1/C=C(/C#N)c1ccc(Br)cc1	Rev-RRE block 114[fluorescence artefact?]
Cc1cc2cc(CNC(=O)Nc3cccc(Cl)c3)ccc2n1C	ERa coact pot 214.6[fluorescence artefact?]
CC1(C)C(O)=C(c2nc3ccccc3[nH]2)C(=N)N1c1ccccc1	none (no result: sEH activator, sEH inhibitor)
CCc1ccc2[nH]c(=O)c(CN(Cc3ccco3)S(=O)(=O)c3ccc4c(c3)OCCO4)cc2c1	sEH activator 39
COCCn1c(=O)[nH]c2cc(C(=O)NCCN3CCN(c4ccccc4)CC3)ccc2c1=O	none (no result: sEH activator, sEH inhibitor, ERa coact pot, ERa coact inh, ERb coact inh)
COC(=O)C(/C=N/OCc1ccc([N+](=O)[O-])cc1)NC(=O)c1cccc(Cl)c1 (configuration not stated)	ERa coact pot 395.4[fluorescence artefact?]
Cc1ccc(C2NC(=O)c3c(sc4c3CCN(C)C4)N2)s1 (configuration not stated)	ERa coact inh 54[fluorescence artefact?], Rev-RRE block 75 (no result: sEH activator, sEH inhibitor)
COc1cc2cc(CN(Cc3nnnn3Cc3ccco3)C3CCCCC3)c(=O)[nH]c2cc1OC	Rev-RRE block 45.1
CCOc1ccc2cc(C#N)c(SCC(=O)NC(C)CC)nc2c1 (configuration not stated)	ERa coact pot 337.1[fluorescence artefact?]
O=C(N[C@@H](Cc1ccccc1)C(=O)NC1CCCCCC1)c1ccco1	sEH inhibitor 80 (no result: ERa coact pot, ERa coact inh, ERb coact inh)
Cc1cnn(-c2ccc3nnc(-c4ccc(Br)cc4)n3n2)c1	ERa coact pot 284[fluorescence artefact?] (no result: sEH activator, sEH inhibitor, Rev-RRE block)
Cn1c(=O)c2c(ncn2CC(=O)Nc2ccc(N3CCOCC3)cc2)n(C)c1=O	none
O=C(Cc1cccs1)Nc1ccc(S(=O)(=O)Nc2ncccn2)cc1	ERa coact inh 88[fluorescence artefact?], ERb coact inh 84
CC(C)(C)c1cc(-c2ccco2)c(C#N)c(SCC#N)n1	none
Cc1cc(N)ccc1-n1c(C)ccc1C	none (no result: sEH activator, sEH inhibitor, Rev-RRE block)
